The target in experiment [1] is T1, Transient receptor potential cation channel subfamily V member 1 (Homo sapiens, UniProt Q8NER1). The experiment in a line: Antagonistic activity towards human vanilloid receptor subtype 1 expressed in HEK293 cell […], as inhibition of agonist-induced intracellular [Ca2+] levels. It is filed as functional, cell-based.
Experiment [2] deals with T1, Transient receptor potential cation channel subfamily V member 1. Briefly: Binding affinity towards human vanilloid receptor subtype 1 expressed in HEK293 cell membrane using [3H]-RTX as radioligand. In kind it is cell membranes. In a few lines:
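Membranes from hVR1/HEK293 cells homogenized twice with a Polytron in 20 mM HEPES pH 7.4 with 5.8 mM NaCl, 320 mM sucrose, 2 mM MgCl2, 0.75 mM CaCl2 and 5 mM KCl. Spun at 3000 rpm for 10 min; supernatant spun at 18,000 rpm for 20 min; pellet taken up in assay buffer.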

Structures are written as SMILES.

T1 sequence (Q8NER1 whole entry): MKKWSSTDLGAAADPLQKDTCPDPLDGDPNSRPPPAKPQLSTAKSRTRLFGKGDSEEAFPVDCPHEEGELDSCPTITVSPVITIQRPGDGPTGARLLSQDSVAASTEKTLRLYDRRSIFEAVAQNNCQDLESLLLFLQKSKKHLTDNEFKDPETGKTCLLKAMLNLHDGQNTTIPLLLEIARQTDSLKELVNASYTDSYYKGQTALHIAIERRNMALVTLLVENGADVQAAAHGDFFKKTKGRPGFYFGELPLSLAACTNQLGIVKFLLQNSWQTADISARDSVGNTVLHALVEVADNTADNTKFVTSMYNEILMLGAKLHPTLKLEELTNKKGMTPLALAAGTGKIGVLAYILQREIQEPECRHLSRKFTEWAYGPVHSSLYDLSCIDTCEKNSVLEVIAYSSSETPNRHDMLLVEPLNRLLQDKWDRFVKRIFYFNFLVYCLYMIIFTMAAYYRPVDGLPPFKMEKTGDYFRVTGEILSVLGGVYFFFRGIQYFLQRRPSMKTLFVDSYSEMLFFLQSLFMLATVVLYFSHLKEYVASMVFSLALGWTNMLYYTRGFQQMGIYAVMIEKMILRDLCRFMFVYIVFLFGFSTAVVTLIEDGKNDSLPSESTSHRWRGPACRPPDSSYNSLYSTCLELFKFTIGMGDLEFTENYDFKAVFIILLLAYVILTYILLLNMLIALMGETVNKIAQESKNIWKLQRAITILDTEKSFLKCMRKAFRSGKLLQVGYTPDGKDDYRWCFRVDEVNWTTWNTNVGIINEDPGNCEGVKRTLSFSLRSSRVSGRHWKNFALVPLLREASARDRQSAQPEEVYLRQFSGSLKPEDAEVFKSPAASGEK

The IC50 is the concentration at which inhibition is half-maximal. The low end stands for higher potency, the high end for lower potency. As usually defined, the Ki is the equilibrium dissociation constant of an inhibitor or competing ligand from its target. High values mean weaker binding, low ones tighter binding. As for `O=C(NCc1ccc(OC(F)(F)F)cc1)Nc1cccc2cnccc12`, in experiment [1], the IC50 is 3 nM. The affinity in experiment [2], expressed as Ki, was 1.3 nM.

`O=C(NCc1ccc(Cl)cc1)Nc1cccc2cnccc12` yielded an IC50 in experiment [1] of 6 nM.

In experiment [1], `CCCCCc1ccc(C(=O)Nc2cccc3cnccc23)cc1` gave an IC50 of 2400 nM. Moreover, in experiment [2], the Ki was 71 nM.

Regarding `O=C(NCc1ccc(Cl)c(C(F)(F)F)c1)Nc1cccc2cnccc12`, the IC50 in experiment [1] is 6 nM. In experiment [2], this compound registered an inhibition constant (Ki) of 0.8 nM.

With `O=C(NCCc1ccc(C(F)(F)F)cc1)Nc1cccc2cnccc12`, the IC50 in experiment [1] stood at 19 nM. Besides, the affinity in experiment [2], expressed as Ki, was 22 nM.

With `O=C(NCCc1ccc(Cl)c(Cl)c1)Nc1cccc2cnccc12`, the IC50 in experiment [1] is 10 nM. This compound also yielded a Ki in experiment [2] of 17 nM.

For the compound `O=C(NCCc1ccccc1)Nc1cccc2cnccc12`, in experiment [1], the IC50 worked out at 1000 nM.

As for `COc1ccc(CCNC(=O)Nc2cccc3cnccc23)cc1`, the IC50 in experiment [1] was 680 nM.

In experiment [1], `O=C(NCc1ccc(C(F)(F)F)cc1)Nc1cccc2cnccc12` returned an IC50 of 3 nM. In addition, in experiment [2], the Ki was found to be 5 nM.

As for `O=C(Nc1ccc(Cl)c(Cl)c1)Nc1cccc2cnccc12`, the IC50 in experiment [1] came out at 170 nM. This compound returned a Ki in experiment [2] of 17 nM.

Consider `O=C(CCc1ccc(C(F)(F)F)cc1)Nc1cccc2cnccc12`, for which the IC50 in experiment [1] is 38 nM. The compound further registered a Ki in experiment [2] of 60 nM.

In experiment [1], `CCC(C)(C)c1ccc(CCC(=O)Nc2cccc3cnccc23)cc1` had an IC50 of 13 nM. Besides, the Ki in experiment [2] was 4 nM.

`O=C(NCc1ccc(Cl)c(Cl)c1)Nc1cccc2cnccc12` gave an IC50 in experiment [1] of 4 nM. The Ki in experiment [2] stood at 9 nM.

In experiment [1], `CC(C)(C)c1ccc(/C=C/C(=O)Nc2cccc3cnccc23)cc1` gave a 50% inhibitory concentration (IC50) of 5 nM. In experiment [2], the affinity corresponds to a Ki of 1.2 nM.

In experiment [1], `O=C(NCCc1ccc(OC(F)(F)F)cc1)Nc1cccc2cnccc12` gave an IC50 of 11 nM.

On to `CCCCc1ccc(NC(=O)Nc2cccc3cnccc23)cc1`, for which the IC50 in experiment [1] was determined as 490 nM. The compound also displayed a Ki in experiment [2] of 330 nM.

`O=C(/C=C/c1ccccc1)Nc1cccc2cnccc12` registered an IC50 in experiment [1] of 1500 nM.

For `O=C(Nc1cccc(C(F)(F)F)c1)Nc1cccc2cnccc12`, the IC50 in experiment [1] turned out to be 32 nM. In experiment [2], this compound came in with a Ki of 19 nM.

`O=C(NCCc1cccc(C(F)(F)F)c1)Nc1cccc2cnccc12` came in with an IC50 in experiment [1] of 19 nM.

The compound `CC(C)(C)c1ccc(CCC(=O)Nc2cccc3cnccc23)cc1` returned an IC50 in experiment [1] of 410 nM. Also, the affinity in experiment [2] corresponds to a Ki of 11 nM.

For the compound `O=C(Nc1cc(C(F)(F)F)cc(C(F)(F)F)c1)Nc1cccc2cnccc12`, the IC50 in experiment [1] came out at 32 nM. The compound also gave a Ki in experiment [2] of 1.4 nM.

With `O=C(NCc1cccc(C(F)(F)F)c1)Nc1cccc2cnccc12`, the IC50 in experiment [1] was determined as 11 nM. This compound also had a Ki in experiment [2] of 23 nM.

With `CC(C)(C)c1ccc(CNC(=O)Nc2cccc3cnccc23)cc1`, the concentration for half-maximal inhibition (IC50) in experiment [1] amounted to 3 nM. In addition, the affinity in experiment [2] corresponds to a Ki of 0.3 nM.

Regarding `COc1ccc(CNC(=O)Nc2cccc3cnccc23)cc1`, in experiment [1], the IC50 turned out to be 45 nM.

Regarding `CC(C)(C)c1ccc(CCNC(=O)Nc2cccc3cnccc23)cc1`, the IC50 in experiment [1] was 3 nM.
